Assay [1] deals with Delta-type opioid receptor (Homo sapiens, UniProt P41143). Nature of the assay: Binding affinity for Opioid receptor delta 1 by the inhibition of binding of [3H]-p-DPDPE human cloned receptors. The gist of the method: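 Crude membranes from CHO cells stably expressing human δ receptor, with 0.75 nM [³H]-p-Cl-DPDPE. Samples incubated 3 h at 25 °C; nonspecific binding from 10 μM naltrexone; 10 inhibitor concentrations, with totals in duplicate. Filtered on PEI-treated glass-fiber filters, washed with cold saline, scintillation counted. IC50 by nonlinear regression.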
Delta-type opioid receptor (Homo sapiens, UniProt P41143), sequence (P41143 whole entry): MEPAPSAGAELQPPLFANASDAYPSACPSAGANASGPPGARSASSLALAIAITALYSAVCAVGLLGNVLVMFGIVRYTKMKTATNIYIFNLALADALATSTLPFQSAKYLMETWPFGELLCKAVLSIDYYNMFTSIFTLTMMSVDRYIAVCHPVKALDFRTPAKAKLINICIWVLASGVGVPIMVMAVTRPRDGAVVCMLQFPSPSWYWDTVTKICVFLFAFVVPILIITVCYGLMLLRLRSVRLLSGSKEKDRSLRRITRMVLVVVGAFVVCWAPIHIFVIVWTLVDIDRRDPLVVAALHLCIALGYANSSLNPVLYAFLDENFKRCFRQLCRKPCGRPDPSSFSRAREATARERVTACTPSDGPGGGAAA

Assay [2] addresses Mu-type opioid receptor (Rattus norvegicus, UniProt P33535). In words: Binding affinity for Opioid receptor mu 1 by the inhibition of binding of [3H]DAMGO in rat brain membranes. The class given is cell membranes. Put shortly:
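Rat brain membranes with [³H]DAMGO at 1-3 nM, incubated 4 h at 25 °C in 50 mM Tris-HCl pH 7.4 plus protease inhibitor cocktail. Nonspecific binding measured with 20 μM levallorphan. Radioligand displaced by nine drug concentrations, in two runs. Drugs diluted in 10 mM Tris-HCl pH 7.4 containing 1 mg/mL BSA. IC50 reported.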

Assay [3] addresses Kappa-type opioid receptor (Cavia porcellus, UniProt P41144). In words: Binding affinity for Opioid receptor kappa 1 by the inhibition of binding of [3H]U-69593 in guinea pig brain membranes. Format: cell membranes. The gist of the method: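 Guinea pig brain membranes, first depleted of μ and δ sites by pretreatment with irreversible ligands BIT and FIT. Nonspecific binding from 1 μM U69,593. Nine concentrations, run twice. IC50 reported.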

Assay [4] addresses T1, Delta-type opioid receptor (Rattus norvegicus, UniProt P33533). In words: Binding affinity for Opioid receptor delta 1 by the inhibition of binding of [3H]DADAL in rat brain membranes. The class given is cell membranes. Put shortly:
(§1)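 Rat brain membranes labelled with [³H]DADLE at 1.7-2.5 nM. Incubation 3-4 h at 25 °C in Tris-HCl pH 7.4 with 100 mM choline chloride, 3 mM MnCl₂, protease inhibitor cocktail and 100 nM DAMGO to block μ sites. Nonspecific binding defined with 20 μM levallorphan. Nine test concentrations, run twice. IC50 reported.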

For assay [5], the target named is Mu-type opioid receptor (Homo sapiens, UniProt P35372). In words: Binding affinity for micro receptors by the inhibition of binding of [3H]DAMGO to Opioid receptor mu 1 in human cloned receptors. Put shortly: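 Crude membranes from B82 mouse fibroblasts stably expressing human μ receptor, with 1.0 nM [³H]DAMGO. Samples incubated 3 h at 25 °C; nonspecific binding from 10 μM naltrexone; 10 inhibitor concentrations, with totals in duplicate. Filtered on PEI-treated glass-fiber filters, washed with cold saline, scintillation counted. IC50 by nonlinear regression.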
Mu-type opioid receptor (Homo sapiens, UniProt P35372), sequence (P35372 whole entry): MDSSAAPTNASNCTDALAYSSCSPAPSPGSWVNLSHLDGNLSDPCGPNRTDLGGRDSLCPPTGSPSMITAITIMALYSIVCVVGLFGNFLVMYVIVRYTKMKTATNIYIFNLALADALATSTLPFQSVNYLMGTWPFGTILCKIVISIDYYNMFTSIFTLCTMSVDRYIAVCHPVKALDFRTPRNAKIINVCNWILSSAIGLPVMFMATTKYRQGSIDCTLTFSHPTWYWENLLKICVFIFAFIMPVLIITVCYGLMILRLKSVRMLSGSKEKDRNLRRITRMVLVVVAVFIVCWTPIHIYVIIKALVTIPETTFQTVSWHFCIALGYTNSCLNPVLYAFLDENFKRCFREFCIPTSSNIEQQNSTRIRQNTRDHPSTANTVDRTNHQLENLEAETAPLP

The species named for assay [6] is Cavia porcellus. Nature of the assay: Binding affinity ratio of kappa opioid receptor (guinea pig brain membranes) with respect to delta opioid receptor( rat brain membranes). The class given is cell membranes. To be noted: Membrane. Put shortly:
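Ratio of IC50 from [³H]U69,593 binding to μ/δ-depleted guinea pig brain membranes over IC50 from [³H]DADLE binding to rat brain membranes (μ sites blocked with 100 nM DAMGO). Both assays run at 25 °C in Tris-HCl pH 7.4, nine concentrations, run twice.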

The target in assay [7] is Opioid receptors; mu & delta (Rattus norvegicus) (UniProt P33533+P33535). Nature of the assay: Binding affinity ratio on mu opioid receptor( rat brain membranes) with respect to delta opioid receptor (rat brain membranes). The gist of the method:
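Ratio of IC50 from [³H]DAMGO binding to rat brain membranes over IC50 from [³H]DADLE binding to rat brain membranes (μ sites blocked with 100 nM DAMGO). Both assays run at 25 °C in Tris-HCl pH 7.4, nine concentrations, run twice.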

The target in assay [8] is Opioid receptors; mu & delta (Homo sapiens) (UniProt P41143+P35372). Nature of the assay: Relative binding affinity to mu and delta opioid receptors. The class given is protein assay.
Opioid receptors; mu & delta (Homo sapiens), sequence (P35372 whole entry, looked up): as the sequence (P35372 whole entry) above
Opioid receptors; mu & delta (Homo sapiens), sequence (P41143 whole entry, looked up): as the sequence (P41143 whole entry) above
Assay [9] addresses T1, Delta-type opioid receptor. Nature of the assay: Binding affinity for Opioid receptor delta 1 as inhibition of [3H]DADAL binding to rat brain membranes. The class given is cell membranes, Membrane. Put shortly:
as §1

pIC50: −log10 of the molar value.

T1 sequence (P33533 whole entry): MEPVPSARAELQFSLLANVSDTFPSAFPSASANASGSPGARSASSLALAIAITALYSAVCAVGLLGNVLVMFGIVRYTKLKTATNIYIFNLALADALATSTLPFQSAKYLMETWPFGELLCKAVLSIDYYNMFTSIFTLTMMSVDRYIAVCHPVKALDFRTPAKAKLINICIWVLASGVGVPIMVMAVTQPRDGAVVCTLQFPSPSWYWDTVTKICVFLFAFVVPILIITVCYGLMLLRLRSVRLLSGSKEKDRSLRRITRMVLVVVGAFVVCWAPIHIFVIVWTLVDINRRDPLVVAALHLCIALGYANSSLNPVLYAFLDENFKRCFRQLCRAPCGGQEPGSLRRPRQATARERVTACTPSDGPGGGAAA
Opioid receptors; mu & delta (Rattus norvegicus), sequence (P33533 whole entry, looked up): as the sequence (P33533 whole entry) above
Opioid receptors; mu & delta (Rattus norvegicus), sequence (P33535 whole entry, looked up): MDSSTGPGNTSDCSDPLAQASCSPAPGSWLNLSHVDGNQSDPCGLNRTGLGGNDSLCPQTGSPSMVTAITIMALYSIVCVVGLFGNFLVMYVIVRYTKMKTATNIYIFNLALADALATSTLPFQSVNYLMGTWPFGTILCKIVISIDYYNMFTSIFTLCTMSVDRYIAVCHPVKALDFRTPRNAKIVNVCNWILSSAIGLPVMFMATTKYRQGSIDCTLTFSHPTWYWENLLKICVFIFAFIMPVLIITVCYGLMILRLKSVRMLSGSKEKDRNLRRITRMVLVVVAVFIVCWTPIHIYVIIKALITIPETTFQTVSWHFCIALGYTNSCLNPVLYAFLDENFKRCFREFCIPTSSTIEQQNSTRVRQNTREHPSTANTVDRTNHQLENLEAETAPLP
Kappa-type opioid receptor, sequence (P41144 whole entry): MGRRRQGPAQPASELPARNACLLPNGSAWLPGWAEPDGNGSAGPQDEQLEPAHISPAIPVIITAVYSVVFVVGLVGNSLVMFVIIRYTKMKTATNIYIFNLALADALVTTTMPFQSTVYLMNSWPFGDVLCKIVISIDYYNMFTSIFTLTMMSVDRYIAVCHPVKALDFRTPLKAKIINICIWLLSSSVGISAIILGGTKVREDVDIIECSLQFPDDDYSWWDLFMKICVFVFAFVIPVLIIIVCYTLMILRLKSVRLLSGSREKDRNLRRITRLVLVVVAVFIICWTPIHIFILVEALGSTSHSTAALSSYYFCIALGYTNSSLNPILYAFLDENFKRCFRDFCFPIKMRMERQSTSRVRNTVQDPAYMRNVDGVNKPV
Mu-type opioid receptor (Rattus norvegicus, UniProt P33535), sequence (P33535 whole entry): as the sequence (P33535 whole entry, looked up) above

`C=CCN1C[C@H](C)N([C@H](c2ccc(C(=O)N3CCCCCC3)cc2)c2cccc(OC)c2)C[C@H]1C`: the pIC50 in assay [1] was 7.89; in assay [2], less than 5.60; in assay [3], less than 5.00; in [4], 8.09; in [5], 5.35. For the same compound, the values for the Ratio in assay [6] and in assay [7] were more than 1220 and more than 305, respectively. Further, in assay [8], the Mu/delta ratio amounted to 344.
As for `C=CCN1C[C@H](C)N([C@H](c2ccc(C(=O)N3CCCCC3)cc2)c2cccc(OC)c2)C[C@H]1C`, the negative logarithm of the IC50 (pIC50) in assay [1] was 7.42; in [2] it was less than 5.60; in [3], less than 5.00; in assay [4], 7.84; in assay [5], 5.22. Further, the Ratio is more than 684 in assay [6] and more than 171 in assay [7]. In addition, the Mu/delta ratio in assay [8] was determined as 158.
Take `C=CCN1C[C@H](C)N([C@H](c2ccc(C(=O)NCC)cc2)c2cccc(OC)c2)C[C@H]1C`: the results for the pIC50 in [2], in assay [3] and in assay [9] were 6.62, 6.46 and 6.82, respectively. Besides, the Ratio in [6] was 2.3; in assay [7], 1.6.
Regarding `C=CCN1C[C@H](C)N([C@H](c2ccc(C(=O)N(CC)CCCC)cc2)c2cccc(OC)c2)C[C@H]1C`, the pIC50 in [1] is 7.99; in assay [2], 5.72; in [3] it was less than 5.00; in [4] it was 8.18; in assay [5], 5.48. The Ratio in assay [6] is more than 1520; in assay [7] it was 286. For the same compound, the Mu/delta ratio in assay [8] turned out to be 327.
As for `C=CCN1C[C@H](C)N([C@H](c2ccc(C(=O)N(C(C)C)C(C)C)cc2)c2cccc(OC)c2)C[C@H]1C`, the pIC50 in assay [1] is 8.30; in assay [2] it was less than 5.60; in assay [3] it was less than 5.60; in [4] it was 8.15; in assay [5], 5.17. Also, the Ratio in assay [6] and in assay [7] was more than 352 in each case. The Mu/delta ratio in assay [8] was determined as 1370.
As to `C=CCN1C[C@H](C)N([C@H](c2ccc(C(=O)N(C)C)cc2)c2cccc(OC)c2)C[C@H]1C`, the negative-log IC50 (pIC50) in [1] is 7.74; in [2], 5.49; in [3], less than 5.00; in assay [4], 8.32; in assay [5], 5.01. Besides, the Ratio in assay [6] was more than 2080; in [7], 679. For the same compound, the Mu/delta ratio in [8] worked out at 540.
`C=CCN1C[C@H](C)N([C@@H](c2ccc(C(=O)N(CCCC)CCCC)cc2)c2cccc(OC)c2)C[C@H]1C`: the negative logarithm of the IC50 (pIC50) in [2] was less than 5.60; in [3], less than 5.60; in assay [4], 6.89. For the same compound, the Ratio in [6] and in assay [7] was more than 5.5 throughout.
As to `C=CCN1C[C@H](C)N([C@H](c2ccc(C(=O)NC(CC)CC)cc2)c2cccc(OC)c2)C[C@H]1C`, the negative-log IC50 (pIC50) in assay [2] was less than 5.60; in assay [3], less than 5.60; in assay [4], 6.75. Moreover, the Ratio in [6] and in [7] was more than 14 each time.
As for `C=CCN1C[C@H](C)N([C@H](c2ccc(C(=O)N(C)CC)cc2)c2cccc(OC)c2)C[C@H]1C`, the pIC50 was 8.10 in assay [1]; 5.13 in assay [2]; less than 5.00 in [3]; 8.38 in [4]; 4.92 in [5]. Moreover, the Ratio in assay [6] was more than 2380; in [7], 1760. Moreover, the Mu/delta ratio in assay [8] stood at 1510.
Turning to `C=CCN1C[C@H](C)N([C@H](c2ccc(C(=O)N(CCC)CCC)cc2)c2cccc(OC)c2)C[C@H]1C`, the pIC50 in assay [1] was 8.12; in assay [2], 5.40; in assay [3], less than 5.00; in [4], 7.88; in assay [5] it was 5.22. Besides, the Ratio in assay [6] is more than 763; in [7], 305. Moreover, the Mu/delta ratio in [8] was determined as 811.
Take `C=CCN1C[C@H](C)N([C@H](c2ccc(C(=O)N3CCCC3)cc2)c2cccc(OC)c2)C[C@H]1C`: the negative logarithm of the IC50 (pIC50) in assay [1] is 7.58; in [2], less than 5.60; in assay [3], less than 5.00; in [4] it was 7.74; in [5], 5.21. Also, the results for the Ratio in assay [6] and in assay [7] were more than 552 and more than 138, respectively. In [8], the Mu/delta ratio stood at 233.

The values are drawn from ChEMBL document CHEMBL1130143, “Probes for narcotic receptor-mediated phenomena. 25. Synthesis and evaluation of N-alkyl-substituted (alpha-piperazinylbenzyl)benzamides as novel, highly selective delta opioid receptor agonists” (J Med Chem, 1997).
